Assay results reported in ChEMBL document CHEMBL1122913, “Novel dopamine receptor agonists and antagonists with preferential action on autoreceptors” (1985).
The source made the active and inactive calls. The rule behind the calls is not given here.

Assays:
Rattus norvegicus [1] = organism: Rattus norvegicus; assay: Locomotor activity after no pretreatment in rat at low-dose region expressed as percent of saline control; type: functional
Rattus norvegicus [2] = assay: Effective dose against DOPA accumulation in rat brain limbic region after reserpine pretreatment by subcutaneous administration; type: functional; settings: sc
Procedure, shortened: (§1)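 Male Sprague-Dawley rats (200-300 g), reserpine 5 mg/kg ip 18 h, test drug sc 60 min, and NSD 1015 100 mg/kg ip 30 min before death; saline controls. Limbic and striatal DOPA measured by HPLC-electrochemical detection. ED50 is the dose giving half-maximal decrease of DOPA formation, estimated from 4-7 dose levels (n = 3); controls = 100%.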

Rattus norvegicus [3] = organism: Rattus norvegicus; assay: Locomotor activity after no pretreatment in rat at high-dose region expressed as percent of saline control; type: functional
Rattus norvegicus [4] = organism: Rattus norvegicus; assay: Locomotor activity after reserpine pretreatment in rat(p<0.001); type: functional
Procedure, shortened: (§2)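 Rats received reserpine 10 mg/kg ip 6 h and DL-α-methyl-p-tyrosine methyl ester 250 mg/kg ip 1 h before, then test drug sc immediately before the session. Photocell counts accumulated over 30 min, mean ± SEM, n = 4-9; t test vs saline controls. Haloperidol 0.3 mg/kg ip 30 min before test drug used for blockade.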

Rattus norvegicus [5] = assay: Effective dose against DOPA accumulation in rat brain striatal region after reserpine pretreatment by subcutaneous administration; type: functional; settings: sc; procedure, shortened: as §1
Rattus norvegicus [6] = assay: Effective dose against DOPA accumulation in rat brain limbic region after no pretreatment by subcutaneous administration; type: functional; settings: sc
Procedure, shortened: (§3)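 Untreated male Sprague-Dawley rats (200-300 g) received test drug sc 65 min and NSD 1015 100 mg/kg ip 30 min before death; saline controls. Limbic or striatal DOPA measured by HPLC-electrochemical detection. ED50 is the dose giving half-maximal increase or decrease of DOPA formation, from 4-5 dose levels (n = 3-10); controls = 100%.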

Rattus norvegicus [7] = assay: Effective dose against DOPA accumulation in rat brain striatal region after no pretreatment by subcutaneous administration; type: functional; settings: sc; procedure, shortened: as §3
Rattus norvegicus [8] = organism: Rattus norvegicus; assay: Locomotor activity after reserpine pretreatment in rat; type: functional; procedure, shortened: as §2
Rattus norvegicus [9] = assay: Effective dose against DOPA accumulation in rat brain striatal region after reserpine pretreatment by subcutaneous administration; No significant effect of 16 mg/kg subcutaneous administration; type: functional, organism-based; design: dose 16 mg/kg
Rattus norvegicus [10] = assay: Effective dose against DOPA accumulation in rat brain limbic region after reserpine pretreatment by subcutaneous administration; No significant effect of 16 mg/kg subcutaneous administration; type: functional, organism-based; design: dose 16 mg/kg
Rattus norvegicus [11] = assay: Effective dose against DOPA accumulation in rat brain limbic region after no pretreatment by subcutaneous administration; No significant effect of 16 mg/kg subcutaneous administration; type: functional, organism-based; design: dose 16 mg/kg
Rattus norvegicus [12] = assay: Effective dose against DOPA accumulation in rat brain striatal region after no pretreatment by subcutaneous administration; No significant effect of 16 mg/kg subcutaneous administration; type: functional, organism-based; design: dose 16 mg/kg
Rattus norvegicus [13] = organism: Rattus norvegicus; assay: Locomotor activity after no pretreatment in rat at high-dose region expressed as percent of saline control; Inactive; type: functional, organism-based
Rattus norvegicus [14] = organism: Rattus norvegicus; assay: Locomotor activity after no pretreatment in rat at low-dose region expressed as percent of saline control; Inactive; type: functional, organism-based
Rattus norvegicus [15] = organism: Rattus norvegicus; assay: Locomotor activity after reserpine pretreatment in rat; Not Tested; type: functional, organism-based
Rattus norvegicus [16] = assay: Effective dose against DOPA accumulation in rat brain limbic region after reserpine pretreatment by subcutaneous administration; No significant effect at 0.5 mg/kg intraperitoneal administration; type: functional, organism-based; design: dose 0.5 mg/kg
Rattus norvegicus [17] = assay: Effective dose against DOPA accumulation in rat brain striatal region after reserpine pretreatment by subcutaneous administration; No significant effect at 0.5 mg/kg intraperitoneal administration; type: functional, organism-based; design: dose 0.5 mg/kg

Row | Structure (SMILES) | Control (Rattus norvegicus [1]) [%] | ED50 (Rattus norvegicus [2]) [mg/kg] | Control (Rattus norvegicus [3]) [%] | Accumulated counts/30 (Rattus norvegicus [4]) | ED50 (Rattus norvegicus [5]) [mg/kg] | ED50 (Rattus norvegicus [6]) [mg/kg] | ED50 (Rattus norvegicus [7]) [mg/kg] | Accumulated counts/30 min (Rattus norvegicus [8]) | ED50 (Rattus norvegicus [9]) | ED50 (Rattus norvegicus [10]) | Accumulated counts/30 (Rattus norvegicus [8]) | ED50 (Rattus norvegicus [11]) | ED50 (Rattus norvegicus [12]) | Control (Rattus norvegicus [13]) | Control (Rattus norvegicus [14]) | Accumulated counts/30 min (Rattus norvegicus [15]) | ED50 (Rattus norvegicus [16]) | ED50 (Rattus norvegicus [17])
1 | CN1CCc2cccc3c2[C@H]1Cc1ccc(O)c(O)c1-3 [APOMORPHINE] | 52 | 0.06 | 277 | 361 | 0.07 |  |  |  |  |  |  |  |  |  |  |  |  | 
2 | CCCN(CCC)[C@H]1CCc2c(O)cccc2[C@H]1C.Cl | 65 | 0.09 | 171 |  | 0.1 | 0.25 | 0.25 | 79 |  |  |  |  |  |  |  |  |  | 
3 | CCCN(CCC)[C@@H]1CCc2c(O)cccc2[C@@H]1C.Cl | 128 |  | 69 |  |  | 3 | 2.8 |  | inactive | inactive | 6 |  |  |  |  |  |  | 
4 | CCCN(CCC)[C@H]1CCc2c(OC)cccc2[C@H]1C.Cl |  | 1.7 |  |  | 1.8 |  |  | 8 |  |  |  | inactive | inactive | inactive | inactive |  |  | 
5 | O=C(CCCN1CCC(O)(c2ccc(Cl)cc2)CC1)c1ccc(F)cc1 [HALOPERIDOL] | 75 |  | 3 |  |  | 0.07 | 0.07 |  |  |  |  |  |  |  |  | inactive | inactive | inactive
6 | CCCN(CCC)[C@@H]1CCc2c(OC)cccc2[C@@H]1C.Cl | 144 |  | 49 |  |  | 4 | 3 | 4 | inactive | inactive |  |  |  |  |  |  |  | 
